Data as given in ChEMBL document CHEMBL1154084, “Preparation and antitubercular activities in vitro and in vivo of novel Schiff bases of isoniazid” (Eur J Med Chem, 2009).
≈ marks a conversion by molar mass, not a printed value.

Legend:
[1] = tested on: Mycobacterium tuberculosis; experiment: Antitubercular activity against Mycobacterium tuberculosis H37Rv by broth dilution method; format: functional
[2] = Selectivity index, ratio IC50 for african green monkey Vero cells to MIC for Mycobacterium tuberculosis H37Rv; format: functional
In short: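 Vero cells exposed 72 h, at up to ten times the MIC, with viability read by a cell proliferation assay. SI is IC50 divided by the MIC against H37Rv; the screening criterion is SI >10.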

[3] = tested on: Mycobacterium tuberculosis; experiment: Antitubercular activity against Mycobacterium tuberculosis infected in C57BL/6 mouse assessed reduction in colony forming units per lung at 25 mg/kg administered for 2 days after 24 hrs post-infection measured after 3 days by short course therapy (Rvb=6.51 +/- 0.13 logCFU/lung); format: functional
[4] = tested on: Mycobacterium tuberculosis; experiment: Bacteriostatic activity in Mycobacterium tuberculosis Erdman infected in mouse macrophages assessed as reduction of colony forming units after 7 days; format: functional; conditions: 168 h
In short: (§1)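 CFU read at 7 days against drug-free controls. EC90 is the lowest concentration giving 90% CFU reduction (bacteriostatic); EC99 is the lowest giving 99% (bactericidal).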

[5] = Ratio of EC90 for Mycobacterium tuberculosis Erdman to MIC for Mycobacterium tuberculosis H37Rv; format: functional
[6] = tested on: Mycobacterium tuberculosis; experiment: Bactericidal activity in Mycobacterium tuberculosis Erdman infected in mouse macrophages assessed as reduction of colony forming units after 7 days; format: functional; conditions: 168 h; in short: as §1
[7] = tested on: Mycobacterium tuberculosis; experiment: Antitubercular activity against Mycobacterium tuberculosis infected in C57BL/6 mouse assessed reduction in colony forming units per lung at 25 mg/kg administered for 2 days after 24 hrs post-infection measured after 3 days by short course therapy (Rvb=6.37 +/- 0.24 logCFU/lung); format: functional
[8] = organism: Mus musculus; experiment: Toxicity in C57BL/6 mouse assessed as overt toxicity; format: organism-based; conditions: in vivo
In short: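 C57BL/6 mice infected intranasally with approximately one million viable M. tuberculosis organisms. Dosing by gavage at 25 mg/kg body weight (compound in DMSO diluted in distilled water), starting one day post-infection and given for two days. Animals observed for ill effects or overt toxicity until sacrifice by CO2 inhalation three days post-infection. Groups of six mice.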

[9] = tested on: Mycobacterium tuberculosis; experiment: Antitubercular activity against Mycobacterium tuberculosis Erdman by broth dilution method; format: functional
In short: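 Modified 7H10 broth (no agar or malachite green; pH 6.6) with 10% OADC and 0.05% Tween 80; broth dilution MIC90. Inoculum grown 5 days at 37°C on rotary shaker, diluted to 100 Klett units/mL (about 5 × 10^7 cfu/mL), checked by triplicate 7H10 agar counts after 4 weeks at 37°C. Compounds dissolved in DMSO, diluted in distilled water; isoniazid and PAS as reference standards.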

[10] = tested on: Mycobacterium tuberculosis; experiment: Antitubercular activity against Mycobacterium tuberculosis infected in CD1 mouse assessed colony forming units per lung at 25 mg/kg administered 5 days a week for 4 weeks after 1 week post-infection by long course therapy (Rvb=8.80 +/- 0.18 logCFU/lung); format: functional

SMILES | MIC90 [1] [µg/mL] | Ratio [2] | further results
CCC/C(CC(=O)OCC)=N/NC(=O)c1ccncc1 [ETHYL BUTYRYL ACETATE ISONICOTINOYLHYDRAZONE] | 0.39 | >2631 | –
CCOC(=O)/C(CCc1ccccc1)=N\NC(=O)c1ccncc1 | 0.1 (≈ 0.307 µM) | >1250 | –
O=C(N/N=C/c1ccc(F)c(F)c1)c1ccncc1 | 1.56 (≈ 5.97 µM) | – | –
CC(C)C/C=C(\C=N\NC(=O)c1ccncc1)C(C)C | – | >10 | log10cfu [3]: 5.49
O=C(N/N=C/c1ccc(/C=N/NC(=O)c2ccncc2)cc1)c1ccncc1 | 0.05 (≈ 0.134 µM) | >126 | –
CC(C)=CCCC(C)C/C=N/NC(=O)c1ccncc1 (stereo not drawn) | 0.2 (≈ 0.732 µM) | >1000 | –
O=C(N/N=C/c1ccc(Cl)cc1)c1ccncc1 | 0.2 (≈ 0.77 µM) | >50 | EC90 [4]: 0.04 µg/mL (≈ 0.154 µM); Ratio [5]: 0.2; EC99 [6]: 0.14 µg/mL
O=C(N/N=C/c1ccc(Cl)c(Cl)c1)c1ccncc1 | 0.2 (≈ 0.68 µM) | >50 | EC90 [4]: 0.106 µg/mL (≈ 0.36 µM); Ratio [5]: 0.53; EC99 [6]: 0.596 µg/mL
CCCCOc1ccc(/C=N/NC(=O)c2ccncc2)cc1 | 0.1 (≈ 0.336 µM) | >2000 | –
CCOC(=O)C/C(Cc1ccccc1)=N/NC(=O)c1ccncc1 | 0.1 (≈ 0.307 µM) | >1250 | EC90 [4]: 0.01 µg/mL (≈ 0.0307 µM); Ratio [5]: 0.1; EC99 [6]: 0.211 µg/mL
CCC/C=C/C=N/NC(=O)c1ccncc1 | < 6.25 | – | –
O=C(N/N=C/c1ccc(Cl)c([N+](=O)[O-])c1)c1ccncc1 | 0.39 (≈ 1.28 µM) | >64 | EC90 [4]: 0.078 µg/mL (≈ 0.256 µM); Ratio [5]: 0.2; EC99 [6]: 0.3 µg/mL
COc1cc(/C=N/NC(=O)c2ccncc2)cc(I)c1O | 0.39 (≈ 0.982 µM) | >160 | –
O=C(N/N=C/c1c(F)cccc1F)c1ccncc1 | 0.1 (≈ 0.383 µM) | >1250 | EC90 [4]: 0.037 µg/mL (≈ 0.142 µM); Ratio [5]: 0.37; EC99 [6]: 0.15 µg/mL
CC(C)=NNC(=O)c1ccncc1 | 0.1 (≈ 0.564 µM) | >10000 | –
CC(/C=N/NC(=O)c1ccncc1)=C\c1ccccc1 | 0.5 (≈ 1.88 µM) | >250 | log10cfu [3]: 5.22
C/C=C/C=N/NC(=O)c1ccncc1 | < 6.25 | – | –
O=C(N/N=C/c1ccc(I)cc1)c1ccncc1 | 0.2 (≈ 0.57 µM) | >50 | –
COc1ccccc1/C=C/C=N/NC(=O)c1ccncc1 | 0.1 (≈ 0.355 µM) | – | –
CCCCC/C(=N\NC(=O)c1ccncc1)c1ccccc1 | 0.39 (≈ 1.32 µM) | 25 | EC90 [4]: 0.05 µg/mL (≈ 0.169 µM); Ratio [5]: 0.13; EC99 [6]: 0.25 µg/mL
O=C(N/N=C/C=N/NC(=O)c1ccncc1)c1ccncc1 | 0.1 (≈ 0.338 µM) | – | –
O=C(N/N=C/C=C(c1ccccc1)c1ccccc1)c1ccncc1 | – | 68 | EC90 [4]: 0.028 µg/mL (≈ 0.0855 µM); Ratio [5]: 0.28; EC99 [6]: 0.121 µg/mL

SMILES | MIC90 [1] [µg/mL] | Ratio [2] | further results
O=C(N/N=C/c1ccccc1)c1ccncc1 [N'-BENZYLIDENE ISONICOTINOHYDRAZIDE] | 0.05 (≈ 0.222 µM) | 4000 | –
CCCC/C=C/C=N/NC(=O)c1ccncc1 | < 6.25 | – | –
NNC(=O)c1ccncc1 [ISONIAZID] | – | – | MIC [1]: 0.03 µg/mL (≈ 0.219 µM); log10cfu [7]: 5.58; Activity [8]: Non-toxic; MIC [9]: 0.03 µg/mL (≈ 0.219 µM); Ratio [5]: 1; log10cfu [10]: 4.71; log10cfu [3]: 4.96
O=C(N/N=C/c1cccc(Cl)c1Cl)c1ccncc1 | 0.78 (≈ 2.65 µM) | >32 | EC90 [4]: 0.071 µg/mL (≈ 0.241 µM); Ratio [5]: 0.09; EC99 [6]: 0.3 µg/mL
CCCCCCCCCCCC/C=N\NC(=O)c1ccncc1 | 0.2 (≈ 0.63 µM) | 374 | –
O=C(NN=C1CCCCC1)c1ccncc1 | 0.03 (≈ 0.138 µM) | >40000 | EC90 [4]: 0.08 µg/mL (≈ 0.368 µM); Ratio [5]: 2.7; log10cfu [10]: 4.65; EC99 [6]: 0.42 µg/mL
CC(C)=CCC/C(C)=C/C=N/NC(=O)c1ccncc1 | 0.1 (≈ 0.369 µM) | – | –
CCCCCCCCCCCCC/C=N\NC(=O)c1ccncc1 | 0.2 (≈ 0.603 µM) | – | –
O=C(N/N=C/c1ccccc1OCc1ccccc1)c1ccncc1 | – | – | log10cfu [7]: 5.49; Activity [8]: Non-toxic; MIC90 [9]: 0.06 µg/mL (≈ 0.181 µM)
O=C(N/N=C/c1c(Cl)cccc1Cl)c1ccncc1 | < 6.25 | – | –
Nc1ccc(C(=O)O)c(O)c1 [AMINOSALICYLIC ACID] | – | – | MIC [9]: 0.03 µg/mL (≈ 0.196 µM)
CCCC/C=C(\C=N\NC(=O)c1ccncc1)CCC | – | 1.6 | –
O=C(N/N=C/c1ccccc1[N+](=O)[O-])c1ccncc1 | 0.39 (≈ 1.44 µM) | – | –
O=C(N/N=C/c1ccc(Br)cc1)c1ccncc1 | 3.13 (≈ 10.3 µM) | 12 | –
COc1cc(/C=N/NC(=O)c2ccncc2)cc(I)c1OC | 0.2 (≈ 0.486 µM) | 297 | –
CCOC(=O)C/C(C)=N\NC(=O)c1ccncc1 [ETHYL ACETOACETATE ISONICOTINOYLHYDRAZONE] | 0.2 (≈ 0.802 µM) | >5000 | –
COc1ccc(/C=C/C=N/NC(=O)c2ccncc2)cc1 | – | >50 | –
O=C(N/N=C/c1ccccc1Cl)c1ccncc1 | 0.78 (≈ 3 µM) | >128 | –
CC1C/C(=N/NC(=O)c2ccncc2)CC(C)(C)C1 (stereo not drawn) | < 0.025 | >2000 | EC90 [4]: 0.063 µg/mL (≈ 0.243 µM); Ratio [5]: 2.52; EC99 [6]: 0.15 µg/mL
O=C(N/N=C/c1cccc([N+](=O)[O-])c1)c1ccncc1 | – | 8 | –
CC/C=C/C=N/NC(=O)c1ccncc1 | 0.05 (≈ 0.246 µM) | 712 | EC90 [4]: 0.028 µg/mL (≈ 0.138 µM); Ratio [5]: 0.56; EC99 [6]: 0.529 µg/mL
CCCCCCOc1ccc(/C=N/NC(=O)c2ccncc2)cc1 | – | 1.5 | –
